≈ marks a conversion by molar mass, not a printed value.
Key:
E6SM [1] = assay: Cytotoxic activity against HSV-1(KOS) virus in E6SM Cells; type: functional; conditions: Homo sapiens
Summary of the method: (§1)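 Antiviral screen in cell culture (HeLa, HEL, E6SM or Vero, per line). IC50 is the concentration that reduces virus-induced cytopathogenicity by 50%.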

E6SM [2] = assay: Cytotoxic activity against HSV-2 (G) virus in E6SM Cells; type: functional; conditions: Homo sapiens
E6SM [3] = assay: Cytotoxic activity against TK-HSV-1 (B2006) virus in E6SM Cells; type: functional; conditions: Homo sapiens
E6SM [4] = assay: Cytotoxic activity against VSV virus in E6SM Cells; type: functional; conditions: Homo sapiens; summary of the method: as §1
E6SM [5] = assay: Cytotoxic activity against vaccinia virus in E6SM Cells; type: functional; conditions: Homo sapiens; summary of the method: as §1
HEL [6] = assay: Cytotoxic activity against HCMV (AD-169) virus in HEL Cells; type: functional; conditions: Homo sapiens
HEL [7] = assay: Cytotoxic activity against HCMV(Davis) virus in HEL Cells; type: functional; conditions: Homo sapiens
HEL [8] = assay: Cytotoxic activity against TK-VZV (YS/R) virus in HEL Cells; type: functional; conditions: Homo sapiens
HEL [9] = assay: Cytotoxic activity against VZV (OKA) virus in HEL Cells; type: functional; conditions: Homo sapiens; summary of the method: as §1
HEL [10] = assay: Cytotoxic activity against VZV (YS) virus in HEL Cells; type: functional; conditions: Homo sapiens
HEL [11] = assay: Cytotoxic activity against cell growth in HEL Cells; type: functional; conditions: Homo sapiens
Summary of the method: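 HEL cell cultures. CC50 is the concentration that reduces cell growth by 50%.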

HeLa [12] = assay: Cytotoxic activity against Coxsackie B4 virus in HeLa Cells; type: functional; conditions: Homo sapiens
HeLa [13] = assay: Cytotoxic activity against Polio-1 virus in HeLa Cells; type: functional; conditions: Homo sapiens; summary of the method: as §1
HeLa [14] = assay: Cytotoxic activity against VZV virus in HeLa Cells; type: functional; conditions: Homo sapiens
HeLa [15] = assay: Cytotoxic activity against cell morphology in HeLa Cells; type: functional; conditions: Homo sapiens
Summary of the method: (§2)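 Host cells under the conditions of the antiviral assays (E6SM, HeLa or Vero, per line). Cytotoxic concentration is the one causing microscopic alteration of normal cell morphology in about 50% of cells.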

Vero [16] = assay: Inhibitory activity against virus plaque formation (PV-3) in Vero cells; type: functional, cell-based; conditions: Chlorocebus sabaeus
Summary of the method: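 Poliovirus type 3 in Vero cells. IC50 is the concentration that reduces virus plaque formation by 50%.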

Vero [17] = assay: Inhibitory activity against virus-induced cytopathogenicity (VSV)in Vero cells; type: functional, cell-based; conditions: Chlorocebus sabaeus
Summary of the method: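 Vesicular stomatitis virus in Vero cells. IC50 is the concentration that reduces virus-induced cytopathogenicity by 50%.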

Vero [18] = assay: Cytotoxic activity against Reo-1 virus in Vero Cells; type: functional; conditions: Chlorocebus sabaeus
Vero [19] = assay: Cytotoxic activity against forest virus in Vero Cells; type: functional; conditions: Chlorocebus sabaeus; summary of the method: as §1
Vero [20] = assay: Cytotoxic activity against Sindbis virus in Vero Cells; type: functional; conditions: Chlorocebus sabaeus
Vero [21] = assay: Cytotoxic activity against Tacaribe virus in Vero Cells; type: functional; conditions: Chlorocebus sabaeus; summary of the method: as §1
Vero [22] = assay: Cytotoxic activity towards viable cells in Vero cells; type: functional; conditions: Chlorocebus sabaeus
Summary of the method: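 Vero cells. CC50 is the concentration that reduces the number of viable cells by 50%.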

Vero [23] = assay: Cytotoxic activity against Junin virus in Vero Cells; type: functional; conditions: Chlorocebus sabaeus; summary of the method: as §1
Vero [24] = assay: Cytotoxic activity against PV-3 virus in Vero Cells; type: functional; conditions: Chlorocebus sabaeus
E6SM [25] = assay: Cytotoxic activity against cell morphology in E6SM Cells; type: functional; conditions: Homo sapiens; summary of the method: as §2
HEL [26] = assay: Cytotoxic activity against TK-VZV (07/1) virus in HEL Cells; type: functional; conditions: Homo sapiens
Vero [27] = assay: Cytotoxic activity against cell morphology in Vero Cells; type: functional; conditions: Chlorocebus sabaeus; summary of the method: as §2
[28] = Inhibitory activity against S-adenosyl-L-homocysteine hydrolase from rabbit erythrocytes

With Nc1ncnc2c1ncn2[C@@H]1C=C(CCO)[C@@H](O)[C@H]1O the CC50 (E6SM [1]) was > 400 µg/mL, the CC50 (E6SM [2]) was > 400 µg/mL and the CC50 (E6SM [3]) was > 400 µg/mL. For the same molecule, the CC50 (E6SM [4]) was 1 µg/mL (≈ 3.61 µM), the CC50 (E6SM [5]) was 0.1 µg/mL (≈ 0.361 µM) and the CC50 (HEL [6]) was 0.15 µg/mL (≈ 0.541 µM). For the same molecule, the CC50 (HEL [7]) was 0.5 µg/mL (≈ 1.8 µM), the CC50 (HEL [8]) was > 50 µg/mL and the CC50 (HEL [9]) was > 50 µg/mL. The CC50 (HEL [10]) was > 50 µg/mL, the CC50 (HEL [11]) was > 50 µg/mL and the CC50 (HeLa [12]) was > 200 µg/mL. The CC50 (HeLa [13]) was > 200 µg/mL, the CC50 (HeLa [14]) was 0.7 µg/mL (≈ 2.52 µM) and the CC50 (HeLa [15]) was > 400 µg/mL. It also gave an IC50 (Vero [16]) of 0.35 µg/mL (≈ 1.26 µM), an IC50 (Vero [17]) of 1 µg/mL (≈ 3.61 µM) and a CC50 (Vero [18]) of 70 µg/mL (≈ 252 µM). For the same molecule, the CC50 (Vero [19]) was > 400 µg/mL, the CC50 (Vero [20]) was > 400 µg/mL and the CC50 (Vero [21]) was 20 µg/mL (≈ 72.1 µM). For the same molecule, the CC50 (Vero [22]) was > 500 µg/mL, the CC50 (Vero [23]) was 5 µg/mL (≈ 18 µM) and the CC50 (Vero [24]) was 2 µg/mL (≈ 7.21 µM). The CC50 (E6SM [25]) was > 400 µg/mL, the CC50 (HEL [26]) was > 50 µg/mL and the CC50 (Vero [27]) was > 400 µg/mL.

In the case of Nc1nc(O)c2ncn([C@@H]3C=C(CCO)[C@@H](O)[C@H]3O)c2n1, the IC50 (Vero [16]) is reported as > 25 µg/mL, the IC50 (Vero [17]) is reported as > 500 µg/mL and the CC50 (Vero [22]) is reported as > 500 µg/mL.

In the case of Nc1nccc2c1ncn2[C@@H]1C=C(CCO)[C@@H](O)[C@H]1O, the IC50 (Vero [16]) is reported as > 25 µg/mL, the IC50 (Vero [17]) is reported as 3.9 µg/mL (≈ 14.1 µM) and the CC50 (Vero [22]) is reported as > 500 µg/mL.

With Cc1cn([C@@H]2C=C(CCO)[C@@H](O)[C@H]2O)c(=O)[nH]c1=O the IC50 (Vero [16]) was > 25 µg/mL, the IC50 (Vero [17]) was > 500 µg/mL and the CC50 (Vero [22]) was > 500 µg/mL.

In the case of Nc1ccn([C@@H]2C=C(CCO)[C@@H](O)[C@H]2O)c(=O)n1, the IC50 (Vero [16]) is reported as > 25 µg/mL, the IC50 (Vero [17]) is reported as > 500 µg/mL and the CC50 (Vero [22]) is reported as > 500 µg/mL.

In the case of Nc1ncnc2c1ncn2[C@@H]1C=C(CO)[C@@H](O)[C@H]1O [NEOPLANOCIN A], the CC50 (E6SM [1]) is reported as > 70 µg/mL, the CC50 (E6SM [2]) is reported as > 70 µg/mL and the CC50 (E6SM [3]) is reported as 40 µg/mL (≈ 152 µM). For the same molecule, the CC50 (E6SM [4]) was 7 µg/mL (≈ 26.6 µM), the CC50 (E6SM [5]) was 0.7 µg/mL (≈ 2.66 µM) and the CC50 (HEL [6]) was 0.3 µg/mL (≈ 1.14 µM). For the same molecule, the CC50 (HEL [7]) was 0.4 µg/mL (≈ 1.52 µM), the CC50 (HEL [8]) was 7 µg/mL (≈ 26.6 µM) and the CC50 (HEL [9]) was 15 µg/mL (≈ 57 µM). For the same molecule, the CC50 (HEL [10]) was 9 µg/mL (≈ 34.2 µM), the CC50 (HEL [11]) was > 20 µg/mL and the CC50 (HeLa [12]) was > 40 µg/mL. The CC50 (HeLa [13]) was > 40 µg/mL, the CC50 (HeLa [14]) was 2 µg/mL (≈ 7.6 µM) and the CC50 (HeLa [15]) was > 40 µg/mL. It also gave an IC50 (Vero [16]) of 0.74 µg/mL (≈ 2.81 µM), an IC50 (Vero [17]) of 1 µg/mL (≈ 3.8 µM) and a CC50 (Vero [18]) of 4 µg/mL (≈ 15.2 µM). For the same molecule, the CC50 (Vero [19]) was > 10 µg/mL, the CC50 (Vero [20]) was > 10 µg/mL and the CC50 (Vero [21]) was 2 µg/mL (≈ 7.6 µM). It also gave a CC50 (Vero [22]) of 152 µg/mL (≈ 577 µM), a CC50 (Vero [23]) of 0.5 µg/mL (≈ 1.9 µM) and a CC50 (Vero [24]) of 2 µg/mL (≈ 7.6 µM). The CC50 (E6SM [25]) was 70 µg/mL (≈ 266 µM), the CC50 (HEL [26]) was 10 µg/mL (≈ 38 µM) and the CC50 (Vero [27]) was > 10 µg/mL. The IC50 [28] was 0.004 µg/mL (≈ 0.0152 µM).
